For data set [1], the system named is Coxsackievirus B5. Nature of the data set: Antiviral activity against Coxsackievirus B5 Faulkner (ATCC VR-185) infected in Vero 76 cells after 3 days by plaque reduction assays. Type of data set: functional, organism-based. To be noted: Enterovirus B, Vero 76, 72 h. (In general: In a plaque reduction assay, fewer plaques than in the control indicate reduced infectivity or spread.)

Data set [2] can be described thus: Cytotoxicity against mock-infected hamster BHK21 cells assessed as reduction in proliferation after 72 hrs by MTT method. Type of data set: cell-based, Mesocricetus auratus, BHK-21. The essentials: (§1)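 MDBK and BHK cells seeded at 6 × 10⁵ and 1 × 10⁶ cells/mL respectively. Medium was MEM-Earle with L-glutamine, 1 mM pyruvate and kanamycin, plus 10% horse serum (MDBK) or 10% FBS (BHK). Cells exposed to serial compound dilutions at 37 °C, 5% CO₂; MTT viability read at 72 h. CC50 by linear regression versus untreated controls.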
For orientation: Tetrazolium assays rely on reduction of a dye to a coloured formazan, in cell work by metabolically active cells.

Data set [3] is described as follows: Cytotoxicity against mock-infected human MT4 cells assessed as reduction in proliferation after 96 hrs by MTT method. The data set is classed as cell-based. The essentials: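 Exponentially growing MT-4 cells seeded at 1 × 10⁵ cells/mL in RPMI-1640 with 10% FBS, penicillin and streptomycin. Held 96 h at 37 °C, 5% CO₂ with or without serial compound dilutions; viability by MTT. Compounds dissolved in DMSO at 100 mM stock, then diluted in medium. CC50 by linear regression.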

The nature of data set [4]: Antiviral activity against Simian virus 12 3651 (ATCC VR- 214) infected in BHK21 cells assessed as protection from virus-induced cytopathogenicity after 3 to 4 days by MTT method. The data set is classed as functional, cell-based. As to conditions: BHK-21. In short, it runs like this: (§2)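 Confluent monolayers grown overnight (BHK-21 at 5×10⁴ cells/well for YFV and Reo-1; MDBK at 3×10⁴ cells/well for BVDV). Infection at m.o.i. 0.01 for 2 h in maintenance MEM-Earle with 0.5% inactivated FBS, then serial compound dilutions added. Viability read by MTT after 3–4 days at 37 °C. EC50 taken from linear regression against untreated controls.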
In general terms: Protection from cytopathic effect is a common read-out in antiviral testing.

Data set [5] can be described thus: Cytotoxicity against mock-infected African green monkey Vero 76 cells assessed as reduction in proliferation after 48 to 96 hrs by MTT method. The data set is classed as cell-based. As to conditions: chlorocebus sabaeus, Vero 76 cells (mock-infected). The essentials:
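Vero-76 cells seeded at 4 × 10⁵ cells/mL in D-MEM with L-glutamine, kanamycin and 10% FBS. Incubated at 37 °C, 5% CO₂, with or without serial dilutions of compound; viability read by MTT after 48–96 h. Run in parallel with antiviral assays. CC50 obtained by linear regression of % of untreated control.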

Data set [6] deals with Human immunodeficiency virus 1. Nature of the data set: Antiviral activity against HIV-13B infected in MT4 cells assessed as protection from virus-induced cytopathogenicity after 4 days by MTT method. The data set is classed as functional, organism-based. As to conditions: Human immunodeficiency virus 1, 3B, MT4, 96 h. The essentials: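 HIV-1 IIIB, taken from persistently infected H9/IIIB supernatant. MT-4 cells (1×10⁴/well) in RPMI with serial compound dilutions, infected with 100 CCID50 (m.o.i. 0.01). Viability by MTT after 4 days at 37 °C. EC50 = 50% protection from cytopathogenicity, by linear regression against untreated controls. Compounds kept as 100 mM DMSO stocks, diluted in medium.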

Data set [7] can be described thus: Antiviral activity against Human respiratory syncytial virus A2 ATCC VR-1540 infected in Vero 76 cells after 5 days by plaque reduction assays. To be noted: ATCC VR-1540, Vero 76, 120 h. Type of data set: functional, cell-based.
The nature of data set [8]: Cytotoxicity against mock-infected bovine MDBK cells assessed as reduction in proliferation after 72 hrs by MTT method. Type of data set: cell-based, Bos taurus. To be noted: cattle. The essentials:
as §1

Data set [9] has as its system Vesicular stomatitis Indiana virus. In words: Antiviral activity against Vesicular stomatitis Indiana virus ATCC VR 158 infected in Vero 76 cells after 2 days by plaque reduction assays. As to conditions: ATCC VR 158, Vero 76, 48 h. The data set is classed as functional, organism-based.
The subject of data set [10] is Yellow fever virus. In words: Antiviral activity against Yellow fever virus 17D Stamaril Pasteur J07B01 infected in BHK21 cells assessed as protection from virus-induced cytopathogenicity after 3 to 4 days by MTT method. Type of data set: functional, cell-based. As to conditions: Stamaril Pasteur J07B01, BHK-21. In short, it runs like this:
as §2

The nature of data set [11]: Antiviral activity against Vaccinia virus Lister ATCC VR-1549 infected in Vero 76 cells after 3 days by plaque reduction assays. The data set is classed as functional, cell-based. As to conditions: ATCC VR-1549, Vero 76, 72 h.
Data set [12] concerns Human alphaherpesvirus 1. Nature of the data set: Antiviral activity against Human herpesvirus 1 strain KOS ATCC VR- 1493 infected in Vero 76 cells after 3 days by plaque reduction assays. Type of data set: functional, organism-based. As to conditions: Human alphaherpesvirus 1, KOS ATCC VR1493, Vero 76, 72 h.
The subject of data set [13] is Human poliovirus 1 strain Sabin. In words: Antiviral activity against Poliovirus 1 strain Sabin ATCC VR-1562 infected in Vero 76 cells after 2 days by plaque reduction assays. Type of data set: functional, organism-based. To be noted: Enterovirus C, ATCC VR-1562, Vero 76, 48 h.
Data set [14] in a line: Antiviral activity against Bovine viral diarrhea virus 1-NADL ATCC VR-534 infected in MDBK cells assessed as protection from virus-induced cytopathogenicity after 3 to 4 days by MTT method. As to conditions: Bovine viral diarrhea virus isolates and strains, ATCC VR-534, MDBK. Type of data set: functional, cell-based. The essentials: as §2
Data set [15] in a line: Half life in pH 7.4 buffered solution. The data set is classed as physicochemical. In short, it runs like this: (§3)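 Compound kept at 37 °C in pH 7.4 phosphate buffer (chemical) or plasma (enzymatic), sampled hourly. Plasma aliquots extracted with acetonitrile (1:2) and centrifuged 1000 g for 10 min. Supernatant or buffer analysed by reversed-phase HPLC, methanol/water 80:20, detection at 250 nm. Pseudo-first-order t½ taken from the slope of log remaining compound versus time.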

Data set [16] is described as follows: Ratio of Cidofovir EC50 to compound EC50 for Vaccinia virus Lister ATCC VR-1549 infected in Vero 76 cells after 3 days by plaque reduction assays. Type of data set: functional.
Data set [17] can be described thus: Half life in plasma (unknown origin). As to conditions: unidentified. Type of data set: ADME, cell-free. The essentials:
as §3

Molecules are shown by their SMILES. A value given as a limit tells only on which side of the number the result lay.

The EC50 is the concentration at which the effect is half-maximal. In general, CC50 refers to the concentration at which the toxic effect on the cells reaches its halfway point. A word on the half-life: it is how long it takes for the measured level to halve.

Regarding `N#Cc1ccc(-c2nc3ccncc3[nH]2)cc1`, the EC50 in data set [1], in data set [4], in data set [6], in data set [7], in [9] and in data set [10] was over 100 µM each time. Also, the EC50 was 56 µM in [11], over 100 µM in [12], over 100 µM in [13] and 9 µM in [14]. The CC50 at 72 h in data set [2] and in data set [8] was over 100 µM in each case. For the same compound, the CC50 at 96 h in data set [3] is over 100 µM. Further, in data set [5], the CC50 is over 100 µM.
Turning to `N#Cc1ccc(-c2nc3cc(Br)cnc3[nH]2)cc1`, the EC50 in data set [1] was over 73 µM; in data set [4], over 100 µM; in data set [7] it was over 73 µM; in data set [9], over 73 µM; in data set [10], over 100 µM; in data set [11], 2 µM. Further, the 50% effective concentration (EC50) was 15 µM in [12], over 73 µM in data set [13] and over 100 µM in data set [14]. Further, the figures for the half-life in data set [15] and in data set [17] were over 4 h and 2 h, respectively. For the same compound, the CC50 at 72 h in data set [2] and in [8] was over 100 µM in each case. In addition, the CC50 at 96 h in data set [3] came to 53 µM. In data set [5], the CC50 was found to be 73 µM. Also, the “Ratio EC50” value in data set [16] amounted to 10.
Consider `Brc1cnc2[nH]c(-c3ccoc3)nc2c1`, for which the EC50 was over 40 µM in data set [1]; over 100 µM in data set [4]; 20 µM in [6]; over 40 µM in data set [7]; over 40 µM in [9]; over 100 µM in [10]. Moreover, the EC50 in data set [11] was over 40 µM; in [12], over 40 µM; in data set [13] it was over 40 µM; in [14] it was 40 µM. Further, the CC50 at 72 h is over 100 µM in data set [2] and 40 µM in data set [8]. The CC50 at 96 h in data set [3] turned out to be 20 µM. Moreover, in [5], the cytotoxic concentration (CC50) stood at 40 µM.
In the case of `FC(F)(F)c1ccc(-c2nc3cccnc3[nH]2)cc1`, the EC50 is 18 µM in data set [1]; over 100 µM in data set [4]; over 100 µM in data set [6]; over 100 µM in data set [7]; over 100 µM in [9]; over 100 µM in [10]. Further, the half-maximal effective concentration (EC50) in data set [11], in data set [12], in data set [13] and in data set [14] was over 100 µM each time. The CC50 at 72 h in data set [2] and in data set [8] was over 100 µM throughout. In addition, the CC50 at 96 h in [3] is over 100 µM. Also, in [5], the CC50 was over 100 µM.
Turning to `c1cnc2[nH]c(C3CCCCC3)nc2c1`, the EC50 in data set [1] is 86 µM; in data set [4], over 100 µM; in data set [6], over 100 µM; in data set [7], over 100 µM; in data set [9] it was over 100 µM; in data set [10], over 100 µM. Besides, the EC50 in data set [11], in [12], in [13] and in [14] was over 100 µM in each case. Besides, the CC50 at 72 h in data set [2] and in data set [8] was over 100 µM throughout. Moreover, the CC50 at 96 h in [3] was over 100 µM. Moreover, in data set [5], the CC50 was over 100 µM.
`Nc1c(/N=C/c2ccc(C(F)(F)F)cc2)cc2cccnc2c1Cl`: the concentration for a half-maximal effect (EC50) in data set [1] was 29 µM; in data set [4], over 25 µM; in [6], over 100 µM; in data set [7], 12 µM; in data set [9], over 90 µM; in data set [10], over 25 µM. Further, the EC50 in data set [11] was over 90 µM; in [12] it was over 100 µM; in [13], 57 µM; in data set [14], 14 µM. The CC50 at 72 h is over 25 µM in [2] and over 100 µM in data set [8]. Further, the CC50 at 96 h in data set [3] turned out to be 49 µM. The CC50 in data set [5] was 90 µM.
Consider `Brc1cnc2[nH]c(C3CCCCC3)nc2c1`, for which the EC50 in [1] is 20 µM; in [4] it was over 100 µM; in data set [6], over 100 µM; in [7], over 100 µM; in data set [9], over 100 µM; in [10], over 100 µM. Besides, the EC50 is 16 µM in data set [11], over 100 µM in [12], over 100 µM in data set [13] and over 100 µM in data set [14]. For the same compound, the CC50 at 72 h in data set [2] and in data set [8] was over 100 µM throughout. For the same compound, the CC50 at 96 h in [3] is over 100 µM. Moreover, the CC50 in [5] is over 100 µM.
As to `FC(F)(F)c1ccc(-c2nc3cc(Br)cnc3[nH]2)cc1`, the EC50 in data set [1], in [4], in data set [6], in [7], in data set [9] and in data set [10] was over 100 µM in each case. For the same compound, the EC50 in [11] was 4 µM; in data set [12], over 100 µM; in data set [13] it was over 100 µM; in data set [14], over 100 µM. The CC50 at 72 h in data set [2] and in data set [8] was over 100 µM in each case. Also, the CC50 at 96 h in data set [3] was over 100 µM. Moreover, the CC50 in data set [5] was over 100 µM.
